The results in this text go back to ChEMBL document CHEMBL4364311, “Variations on a scaffold - Novel GABAA receptor modulators” (Eur J Med Chem, 2019).

The source made the active and inactive calls. The calls are words filed in the database; no cut-off is given here.

Data set [1] addresses T1, Gamma-aminobutyric acid receptor subunit alpha-1/beta-3 (Rattus norvegicus) (UniProt P62813+P63079). Kind of data set: Positive allosteric modulator activity at rat alpha1beta3 GABA-A receptor expressed in Xenopus laevis oocytes assessed as increase in GABA-induced chloride current at 10 uM co-applied with GABA at concentration of EC3-5 at -60 mV holding potential by two-microelectrode voltage clamp method relative to control. Format: cell-based. The gist of the method: (§1)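 α1 and β3 RNA mixed 1:1 (final 56 ng/μl); collagenase-defolliculated stage 5–6 Xenopus oocytes injected with 2.8 ng mRNA, kept 2–3 days at 18 °C. Two-electrode clamp at −60 mV, room temperature, electrodes 1–3 MΩ with 2 M KCl, NDE perfusion 6 mL/min. GABA titrated to 3–5% of maximal current, co-applied with compound (0.1% DMSO final) until peak response.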

Data set [2] is described as follows: Solubility of the compound in MeOH. The class given is physicochemical.
Data set [3] is described as follows: Solubility of the compound at 30 uM in NDE medium containing 0.1% DMSO. Format: physicochemical.
For data set [4], the target named is T1, Gamma-aminobutyric acid receptor subunit alpha-1/beta-3 (Rattus norvegicus). Description: Positive allosteric modulator activity at rat alpha1beta3 GABA-A receptor expressed in Xenopus laevis oocytes assessed as increase in GABA-induced chloride current at 30 uM co-applied with GABA at concentration of EC3-5 at -60 mV holding potential by two-microelectrode voltage clamp method relative to control. Format: cell-based. The gist of the method: as §1

The nature of data set [5]: Solubility of the compound in DMSO. Format: physicochemical.
Data set [6] addresses T1, Gamma-aminobutyric acid receptor subunit alpha-1/beta-3 (Rattus norvegicus). Description: Positive allosteric modulator activity at rat alpha1beta3 GABA-A receptor expressed in Xenopus laevis oocytes assessed as increase in GABA-induced chloride current at 1 to 30 uM co-applied with GABA at concentration of EC3-5 at -60 mV holding potential by two-microelectrode voltage clamp method relative to control. Format: cell-based. The gist of the method:
as §1

Turning to `Cc1ccc(-n2nc3c4cc(Cl)ccc4[nH]cc-3c2=O)cc1`, the Efficacy in data set [1] was determined as 372%.

Regarding `O=C(O)c1[nH]c2ccc(Cl)cc2c1/N=N/c1ccc(Br)cc1`, the solubility result in data set [2], in data set [3] and in data set [5] was “Soluble” throughout. In data set [4], the Efficacy turned out to be 3000%. In data set [6], the outcome was Active.

Take `COc1ccc(-n2nc3c4cc(OC)ccc4[nH]cc-3c2=O)cc1`: in data set [1], the Efficacy came to 1120%.

Take `COc1ccc2[nH]cc3c(=O)n(-c4ccc(C)cc4)nc-3c2c1`: in data set [1], the Efficacy came out at 719%.

As to `COc1ccc2[nH]c(C(=O)O)c(/N=N/c3ccc(C)cc3)c2c1`, the solubility entry in data set [2], in data set [3] and in data set [5] was “Soluble” each time. Besides, the Efficacy in data set [4] was 400%; in data set [1], 167%. The result in data set [6] was Active.

For the compound `Cc1ccc(/N=N/c2c(C(=O)O)[nH]c3ccc(Cl)cc23)cc1`, the solubility result in data set [2], in data set [3] and in data set [5] was “Soluble” in each case. Moreover, the values for the Efficacy in data set [4] and in data set [1] were 1800% and 707%, respectively. Besides, the result in data set [6] was Active.

For `COc1ccc2[nH]c(C(=O)O)c(/N=N/c3ccc(Br)cc3)c2c1`, the solubility result in data set [2], in data set [3] and in data set [5] was “Soluble” throughout. For the same compound, the Efficacy in data set [4] was 830%. Besides, the result in data set [6] was Active.

For `COc1ccc(/N=N/c2c(C(=O)O)[nH]c3ccc(OC)cc23)cc1`, the solubility entry in data set [2], in data set [3] and in data set [5] was “Soluble” in each case. Also, the values for the Efficacy in data set [4] and in data set [1] were 300% and 196%, respectively.

`COc1ccc(/N=N/c2c(C(=O)O)[nH]c3ccc(Cl)cc23)cc1`: the solubility entry in data set [2], in data set [3] and in data set [5] was “Soluble” throughout. The values for the Efficacy in data set [4] and in data set [1] were 2000% and 919%, respectively. Also, the result in data set [6] was Active.

As to `CCOC(=O)c1[nH]c2ccc(Cl)cc2c1/N=N/c1ccc(OC)cc1`, the outcome in data set [4] was inactive.

For the compound `COc1ccc(-n2nc3c4cc(Cl)ccc4[nH]cc-3c2=O)cc1`, the Efficacy in data set [1] amounted to 1060%.

With `COc1ccc(/N=N/c2c(C(=O)O)[nH]c3ccccc23)cc1`, the solubility result in data set [2], in data set [3] and in data set [5] was “Soluble” in each case. Also, the Efficacy in data set [4] came to 200%.

As for `CCOC(=O)c1[nH]c2ccccc2c1/N=N/c1ccc(OC)cc1`, the result in data set [4] was inactive.
